Source: PubChem (Sanford-Burnham Center for Chemical Genomics)
Scp1 inh: blocks human Scp-1 phosphatase activity | inhibition, % at 20 µM | Q9GZU7 | hit rate 0.88% among 340,000 | AID 493091 | Recombinant Scp1, phosphopeptide, malachite green phosphate absorbance;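 active = inhibition above about 50% at 20 µM, limit read from the data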;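 also: plate controls were DMSO wells with enzyme for no effect and wells lacking enzyme for full effect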
Target sequence (Q9GZU7 76-261 limits assumed): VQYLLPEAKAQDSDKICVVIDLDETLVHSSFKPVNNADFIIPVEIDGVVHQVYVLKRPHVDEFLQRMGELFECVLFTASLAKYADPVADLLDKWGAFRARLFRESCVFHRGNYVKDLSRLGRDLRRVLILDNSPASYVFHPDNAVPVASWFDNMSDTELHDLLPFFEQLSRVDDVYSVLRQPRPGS
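Test system: SCP-1 catalytic domain; Buffer or medium: Acidic Tris acetate buffer with magnesium and detergent; Also added: Phosphorylated 17-residue peptide substrate; Compound: single 20 µM dose, 1% DMSO; Schedule: enzyme reaction 45 min at room temperature, colour 5 min, stabilisation 30 min; Signal: Phosphate-binding colour reagent, absorbance read at 630 nm.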
CSN deneddyl inh: blocks human CSN-mediated cullin deneddylation | Purified CSN, SCF-Nedd8-OG deneddylation, fluorescence polarization | inhibition, % at 12.5 µM | hit rate 0.38% among 360,000 | AID 651999;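 active = pattern-corrected inhibition above about 35%, with an unprinted fluorescence ratio check between 0.5 and 1.5, limit read from the data, passing the limit was not always enough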;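 also: 0% = enzyme with substrate and 100% = substrate without enzyme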
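Test system: purified human Csn5 enzyme expressed in HEK293T cells. Amount: 0.24 nM enzyme. Reagent: SCFSkp2-Nedd8OG substrate at 10 nM final. Schedule: 90 min incubation of compound, enzyme and substrate at room temperature. Detection: fluorescence polarization. Read-out: % inhibition of substrate cleavage by Csn5.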
DNMT1 inh: DNMT1 (human) enzyme inhibition; DNMT1 molecular beacon, Hinp1I cleavage, fluorescence; inhibition (reported as % activation of signal), % at 10 µM; hit rate 0.83% among 360,000; AID 588458; in the data active = inhibition above about 50%
LMPTP inh: LMPTP (human) inhibition; recombinant LMPTP-A, OMFP fluorogenic substrate, fluorescence intensity; inhibition, % at 20 µM; AID 651560; hit rate 0.22% among 360,000; P24666;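 active = compounds that cut the enzyme signal by at least half of the control window in the single-dose screen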;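 also: plate controls were DMSO wells with enzyme plus substrate for no effect and substrate without enzyme for full effect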
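Buffer or medium: Bis-Tris pH 6.0, DTT, detergent; Assay system: LMPTP-A enzyme; Quantity: 0.625 nM enzyme; Detection: endpoint fluorescence intensity; Times: 50 min dark incubation at room temperature; Controls: substrate-only low control, DMSO enzyme-plus-substrate high control; Doses: single 20 µM dose; Read-out: percent inhibition versus substrate-only and uninhibited controls; Reagent: 400 µM OMFP.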
SUMO1 PPI mod: alters human SUMO1 binding to SIM partners; P63165; SUMO1 binding to a labelled peptide, TR-FRET, 1 h; inhibition, % at 20 µM; hit rate 0.33% among 360,000; in the data active = inhibition above about 37%
Target sequence (P63165 whole entry, looked up): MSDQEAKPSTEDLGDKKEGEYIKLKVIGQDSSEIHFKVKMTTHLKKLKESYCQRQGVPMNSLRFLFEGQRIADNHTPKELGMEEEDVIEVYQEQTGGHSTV
STEP block: blocks human striatal-enriched tyrosine phosphatase; recombinant STEP, OMFP fluorogenic substrate, fluorescence; inhibition, % at 20 µM; hit rate 0.25% among 360,000;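 active = inhibition at 20 µM, scaled per plate between control wells, above about 37%, limit read from the data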;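 also: 0% = DMSO with enzyme and substrate and 100% = substrate only without enzyme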
Target sequence (P54829 whole entry, looked up): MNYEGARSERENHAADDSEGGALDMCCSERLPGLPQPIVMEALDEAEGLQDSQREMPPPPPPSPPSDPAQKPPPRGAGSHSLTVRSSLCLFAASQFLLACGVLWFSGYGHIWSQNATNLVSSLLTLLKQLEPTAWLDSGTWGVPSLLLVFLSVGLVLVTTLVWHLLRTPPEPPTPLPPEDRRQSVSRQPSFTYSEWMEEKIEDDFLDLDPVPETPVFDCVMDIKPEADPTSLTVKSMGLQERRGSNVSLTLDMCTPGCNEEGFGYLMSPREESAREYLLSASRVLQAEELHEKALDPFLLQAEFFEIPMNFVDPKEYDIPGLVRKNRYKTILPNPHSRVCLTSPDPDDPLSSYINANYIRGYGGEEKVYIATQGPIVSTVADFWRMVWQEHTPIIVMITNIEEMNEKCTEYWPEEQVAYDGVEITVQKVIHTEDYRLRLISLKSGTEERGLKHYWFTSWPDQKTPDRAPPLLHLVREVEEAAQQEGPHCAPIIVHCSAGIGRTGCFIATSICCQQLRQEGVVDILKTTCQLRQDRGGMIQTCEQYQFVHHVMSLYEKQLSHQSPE
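Material: STEP (striatal-enriched tyrosine phosphatase) enzyme, cell-free; Compound dosing: 20 µM single dose in 1% DMSO; Technique: fluorescence read at 480 nm ex / 540 nm em; Times: reaction 20 min, ambient temperature; Medium: 50 mM Bis-Tris pH 6.0 with 2.5 mM DTT and 0.005% Tween 20; Also added: OMFP at 25 µM.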
Scp1 confirm: Scp-1 (human) inhibition, single-dose confirmed | AID 540281 | hit rate 61% among 2,500 | recombinant SCP-1 catalytic domain, phosphate release, malachite green absorbance | inhibition, % at 20 µM | shares compounds with Scp1 inh;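 also: plate controls were DMSO with enzyme for no effect and buffer wells lacking enzyme for full effect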
Scp-1 MG ctr: counter-screen for Scp-1 inhibitors: colorimetric interference | shares compounds with Scp1 inh | Colorimetric interference counterscreen, malachite green absorbance 630 nm | apparent inhibition (interference), % at 20 µM | 2,500 tested, under 10 active | AID 540313;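 also: compounds added after enzyme reaction finished so only phosphate colour detection is probed; plate controls were DMSO wells with completed Scp-1 reaction for no effect and substrate wells lacking enzyme for full effect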
Scp-1 Tm shift: binds human Scp-1, shifting its melting temperature; thermal shift relative to vanadate control, % at 40 µM; hit rate 25% among 1,500; shares compounds with Scp1 inh; Recombinant SCP1, Sypro Orange thermal shift Tm; AID 540329;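 active = substances whose mean melting-temperature shift, as a percentage of the reference inhibitor's shift, reaches about 5.3%, limit read from the data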;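 also: 0% = Tm of DMSO wells and 100% = Tm with sodium orthovanadate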
DNMT1 interf DR: counter-screen for DNMT1 inhibitors: spectral interference, dose response. IC50, µM. 200 tested, under 10 active. molecular beacon fluorescence. shares compounds with DNMT1 inh; call rule not given here
DNMT1 confirm: confirmation of human DNMT1 inhibitors; AID 602385; DNMT1 molecular beacon HinP1I cleavage, fluorescence; hit rate 8% among 2,300; shares compounds with DNMT1 inh; inhibition, % at 10 µM;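 active = average inhibition of at least 30% in the single-concentration confirmation test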
Beacon interf: beacon fluorescence artifact counter-screen | shares compounds with DNMT1 inh | DNMT1 molecular beacon spectral interference counterscreen, fluorescence 485/520 | activation (fluorescence interference), % at 10 µM | hit rate 1% among 2,300 | AID 602387;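 active = activation of at least 30% at 10 µM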;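 also: DNMT1 catalytic domain with a HinP1I cleavage step and a FAM/dabcyl DNA beacon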
STEP inh conf: STEP (human) phosphatase inhibition, single concentration confirmation; recombinant STEP, OMFP fluorogenic substrate, fluorescence; AID 623866; inhibition, % at 20 µM; shares compounds with STEP block; hit rate 32% among 520; call rule not given here;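 also: 0% = enzyme with substrate plus DMSO and 100% = substrate without enzyme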
CSN deneddyl val: Csn5 (human) deneddylation inhibition, single-concentration validation; shares compounds with CSN deneddyl inh; Csn5 deneddylation of SCF-Nedd8OG, fluorescence polarization, 90 min; inhibition, % at 16.6 µM; hit rate 62% among 540; in the data active = inhibition above about 50%;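 also: 0% = DMSO with enzyme and 100% = no enzyme wells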
MMP-2 counter: MMP-2 (human) inhibition, counter-screen for CSN hits. shares compounds with CSN deneddyl inh. recombinant MMP-2, FRET substrate fluorescence, 60 min. inhibition, % at 16.6 µM. hit rate 33% among 540. AID 720655;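 active = corrected plate-normalized z-score of 5 or more, or -5 or less, or inhibition of 15% or more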;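 also: plate controls were DMSO wells with enzyme for no effect and buffer wells lacking MMP-2 for full effect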
Thrombin cntr: blocks bovine thrombin in a CSN deneddylation counter-screen; shares compounds with CSN deneddyl inh; bovine thrombin cleavage of Ub4-pepOG, fluorescence polarization; inhibition, % at 16.6 µM; hit rate 49% among 540; AID 720656;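 active = inhibition at or above a set limit, with a fluorescence interference ratio between 0.5 and a set maximum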
* hit, by the source's call; nt = no result given. Compounds with a hit are over-represented: about 1.9% of the library has one in this group of screens.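 The calls were made as follows, unless noted: active = inhibition of at least 30% at 20 µM; inactive = the rest.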

SMILES	Scp1 inh	CSN deneddyl inh	DNMT1 inh	LMPTP inh	SUMO1 PPI mod	STEP block	DNMT1 confirm	Beacon interf	others
Cc1cc(N2CCN(C)CC2)nc2ccc(NC(=S)N3CCCCC3)cc12	-5.4	0.6	-2.5	3.5	-17.0	-0.1	nt	nt
COCCn1c(C)cc(C(=O)COC(=O)c2cc3c(s2)CCC3)c1C	51.6*	15.0	104.9*	7.9	6.0	-1.5	4.8	4.0	Scp1 confirm=70.4*;Scp-1 MG ctr=-9.8;Scp-1 Tm shift=-21.5
O=C(CN1C(=O)/C(=C/c2ccco2)SC1=S)Nc1ccc(O)c(C(=O)O)c1	63.4*	56.2*	86.7*	34.4	83.8*	59.5*	10.8	-2.3	CSN deneddyl val=56.7*;MMP-2 counter=21.3*;Thrombin cntr=10.9
CSc1ccc(CCNS(=O)(=O)c2csc(C(N)=O)c2)cc1	-4.0	-10.9	-2.0	0.3	32.0	0.2	nt	nt	Scp1 confirm=5.1;Scp-1 MG ctr=-1.6
O=C(O)CN1C(=O)/C(=C\c2cc(Br)ccc2OCc2ccccc2Cl)SC1=S	34.5	37.8*	64.8*	15.6	22.4	14.9	71.3*	-7.5	DNMT1 interf DR=>99;CSN deneddyl val=25.8;MMP-2 counter=7.8;Thrombin cntr=1.7
COc1ccc(C(CC(=O)N2CCCCC2)c2c(OC)cc(OC)c3c(-c4ccccc4)cc(=O)oc23)cc1 (stereo not drawn)	79.0*	25.9	102.2*	14.7	3.8	2.6	2.6	-2.2	Scp1 confirm=64.8*;Scp-1 MG ctr=-12.0;Scp-1 Tm shift=-13.2
COc1ccc(C(CC(=O)N2CCCC(C)C2)c2c(OC)cc(OC)c3c(-c4ccccc4)cc(=O)oc23)cc1 (stereo not drawn)	58.5*	26.1	89.1*	15.3	8.4	3.2	0.9	-5.2	Scp1 confirm=62.0*;Scp-1 MG ctr=-13.7;Scp-1 Tm shift=-8.7
Cc1c2cnn(CC(=O)Nc3c(F)c(F)cc(F)c3F)c(=O)c2c(C)n1Cc1ccccc1F	69.1*	62.1*	91.1*	14.7	16.4	4.9	24.1	-4.0	Scp1 confirm=76.7*;Scp-1 MG ctr=-6.2;Scp-1 Tm shift=7.2*;DNMT1 interf DR=>99;CSN deneddyl val=2.3;MMP-2 counter=7.1;Thrombin cntr=13.3
Nc1cc(C(F)(F)F)ccc1Nc1ccccc1	0.7	-0.7	2.1	1.3	-1.0	-2.0	nt	nt
O=C1NC(=Nc2ccc3ccccc3c2)S/C1=C/c1ccco1	18.2	67.4*	67.2*	25.6	2.6	0.2	3.2	-2.4	CSN deneddyl val=85.2*;MMP-2 counter=4.3;Thrombin cntr=17.6*
CCOC(=O)C1=C(C)c2ccccc2N(S(=O)(=O)C(F)(F)F)C1C(=O)OCC (stereo not drawn)	-6.6	-1.0	9.2	2.4	1.6	-0.5	nt	nt
CCOC(=O)c1sc2nc3c(SCC(=O)O)cc(C(=O)c4ccccc4O)cn3c(=O)c2c1C	52.5*	47.3*	185.7*	93.3*	101.7*	98.2*	60.1*	-2.3	Scp1 confirm=59.0*;Scp-1 MG ctr=-6.5;Scp-1 Tm shift=7.5*;DNMT1 interf DR=>99;STEP inh conf=97.6*;CSN deneddyl val=109.1*;MMP-2 counter=22.1*;Thrombin cntr=-27.5
CCN1C(=O)/C(=C\C=C\c2ccccc2[N+](=O)[O-])SC1=S	-10.9	-1.1	-8.7	1.7	-10.1	3.9	nt	nt
CC1(C)Cc2c(sc(NC(=O)C(=O)NCCCN3CCOCC3)c2C#N)CO1	0.2	2.9	4.6	-1.1	-4.9	68.3*	nt	nt	STEP inh conf=18.6
O=C1CCCC2=C1C(c1ccco1)Nc1ccc3ccccc3c12 (stereo not drawn)	74.0*	39.6*	103.2*	12.4	14.6	3.8	50.3*	-5.2	DNMT1 interf DR=>99;MMP-2 counter=17.3*;Thrombin cntr=7.8
Cc1cc(NC(=O)c2cncc(Br)c2)ccc1NC(=O)c1cc2ccccc2o1	4.0	59.8*	74.8*	0.7	37.8	9.4	10.1	-2.4	CSN deneddyl val=9.7;MMP-2 counter=15.8*;Thrombin cntr=-10.9
COc1cc(/C=N/Nc2cccc(C)c2)ccc1OC(=O)c1ccco1	-5.2	-3.0	-30.5	-0.1	-1.2	2.9	nt	nt
Cc1ccc(Cn2c(C(C)Nc3nc(-c4ccc(C)cc4)cs3)nc3cc(Cl)c(Cl)cc32)cc1 (stereo not drawn)	60.8*	38.2*	77.6*	24.2	110.1*	78.1*	11.2	4.5	Scp1 confirm=55.9*;Scp-1 MG ctr=1.7;Scp-1 Tm shift=4.4;STEP inh conf=26.2;CSN deneddyl val=55.0*;MMP-2 counter=15.1*;Thrombin cntr=7.5
COc1ccccc1/C=c1\sc2nc(-c3ccco3)nn2c1=O	68.7*	38.0*	105.6*	12.8	25.6	4.2	4.0	2.1	Scp1 confirm=72.4*;Scp-1 MG ctr=-9.0;Scp-1 Tm shift=7.8*;CSN deneddyl val=86.3*;MMP-2 counter=4.0;Thrombin cntr=5.6
Cc1cc(/C=C\c2nc(O)c([N+](=O)[O-])c(=O)[nH]2)c(C)n1-c1ccccc1	67.8*	19.4	74.4*	13.5	18.3	9.1	7.1	3.8	Scp1 confirm=70.9*;Scp-1 MG ctr=-6.8;Scp-1 Tm shift=3.9
Cc1ccc(C(=O)CCC(=O)Nc2cccc(C)c2)cc1	0.3	2.5	0.3	1.2	-1.0	1.1	nt	nt
CC1C=CC=CC=CC=CC=CC=CC=CC(OC2OC(C)C(O)C(N)C2O)CC2OC(O)(CC(O)CC(O)C(O)CCC(O)CC(O)CC(=O)OC(C)C(C)C1O)CC(O)C2C(=O)O (stereo not drawn)	88.9*	39.3*	94.5*	2.3	24.0	1.6	nt	nt	Scp1 confirm=65.1*;Scp-1 MG ctr=-14.0;Scp-1 Tm shift=-9.3;CSN deneddyl val=78.1*;MMP-2 counter=-0.7;Thrombin cntr=15.0*
CCOC(=O)CSc1nc(C(C)(C)C)cc(C(F)(F)F)c1C#N	-10.5	3.0	-0.2	0.4	7.8	0.1	nt	nt
NC(=O)CC(NC(=O)Cc1cccc2ccccc12)c1ccc(NC2CCN(Cc3ccccc3)CC2)c([N+](=O)[O-])c1 (stereo not drawn)	4.0	19.4	3.8	0.5	-12.1	-1.9	nt	nt
